Experimental findings from ChEMBL document CHEMBL1145445, “Dual aromatase-steroid sulfatase inhibitors” (J Med Chem, 2007) are described below.

The structures appear in SMILES notation.

Assay [1] has as its target T1, Aromatase (Homo sapiens, UniProt P11511).
T1 sequence (P11511 whole entry): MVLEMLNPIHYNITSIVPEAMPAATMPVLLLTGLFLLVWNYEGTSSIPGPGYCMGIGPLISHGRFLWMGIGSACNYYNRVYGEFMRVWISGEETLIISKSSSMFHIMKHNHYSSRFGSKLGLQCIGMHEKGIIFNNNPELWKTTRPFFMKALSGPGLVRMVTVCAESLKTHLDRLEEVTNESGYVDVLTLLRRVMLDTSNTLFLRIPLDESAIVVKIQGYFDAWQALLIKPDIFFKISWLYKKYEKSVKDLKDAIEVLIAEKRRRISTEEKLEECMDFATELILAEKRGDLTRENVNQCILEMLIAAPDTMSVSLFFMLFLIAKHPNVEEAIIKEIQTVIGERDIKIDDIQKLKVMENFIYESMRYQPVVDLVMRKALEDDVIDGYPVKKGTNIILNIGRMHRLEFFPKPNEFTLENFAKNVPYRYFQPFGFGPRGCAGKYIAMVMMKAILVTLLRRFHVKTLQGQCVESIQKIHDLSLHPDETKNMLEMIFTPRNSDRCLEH
Briefly: Inhibition of aromatase in JEG3 cell membrane at 1 uM. It is filed as cell-based. The note with it: JEG-3, human; read-out: Activity.

For assay [2], the target named is T1, Aromatase. Briefly: Inhibition of aromatase in JEG3 cell membrane. Format: cell-based, JEG-3.
The target in the next assay is T2, Steryl-sulfatase (Homo sapiens, UniProt P08842).
T2 sequence (P08842 whole entry): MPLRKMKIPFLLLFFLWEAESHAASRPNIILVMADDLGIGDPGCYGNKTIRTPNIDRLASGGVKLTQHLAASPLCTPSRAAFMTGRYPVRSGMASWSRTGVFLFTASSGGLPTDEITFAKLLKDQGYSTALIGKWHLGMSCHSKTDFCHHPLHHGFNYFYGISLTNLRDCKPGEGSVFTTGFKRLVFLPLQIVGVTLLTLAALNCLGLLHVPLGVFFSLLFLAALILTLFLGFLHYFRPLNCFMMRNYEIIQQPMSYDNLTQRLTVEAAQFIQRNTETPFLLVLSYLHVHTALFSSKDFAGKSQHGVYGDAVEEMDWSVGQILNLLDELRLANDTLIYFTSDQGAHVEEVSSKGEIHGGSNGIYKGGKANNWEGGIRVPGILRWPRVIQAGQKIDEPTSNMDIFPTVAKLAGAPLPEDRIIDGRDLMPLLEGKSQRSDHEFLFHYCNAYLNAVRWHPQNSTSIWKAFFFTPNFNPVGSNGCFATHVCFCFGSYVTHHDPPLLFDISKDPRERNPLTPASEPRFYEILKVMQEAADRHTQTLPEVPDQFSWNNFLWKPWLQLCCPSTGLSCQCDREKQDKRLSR
Put plainly: Inhibition of steroid sulfatase in JEG3 cell membrane. It is filed as cell-based, JEG-3.

Assay [3] has as its system Rattus norvegicus. Put plainly: Inhibition of aromatase in Wistar rat assessed as reduction of PMSG-stimulated plasma estradiol level at 10 mg/kg, po after 3 hrs. Format: functional. Summed up: (§1)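 Female Wistar rats got a single sc injection of PMSG (200 IU). Three days later they received a single oral 10 mg/kg dose in THF/propylene glycol (10:90). Plasma estradiol was measured by radioimmunoassay at 3 or 24 h. Results are % inhibition of PMSG-stimulated estradiol, mean ± SE, n = 3, by Student's t test.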

For assay [4], the system named is Rattus norvegicus. Put plainly: Inhibition of steroid sulfatase in Wistar rat assessed as liver STS activity at 10 mg/kg, po after 3 hrs.
For assay [5], the system named is Rattus norvegicus. Put plainly: Inhibition of aromatase in Wistar rat assessed as reduction of PMSG-stimulated plasma estradiol level at 10 mg/kg, po after 24 hrs. It is filed as functional. Summed up: as §1
Assay [6] concerns Rattus norvegicus. Put plainly: Inhibition of steroid sulfatase in Wistar rat assessed as liver STS activity at 10 mg/kg, po after 24 hrs.
Assay [7] has as its system Rattus norvegicus. Briefly: Inhibition of steroid sulfatase in Wistar rat liver at 10 mg/kg, po after 3 hrs. It is filed as functional. In outline: (§2)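 Female Wistar rats were primed with a single sc injection of PMSG (200 IU). Three days later they were dosed once orally at 10 mg/kg in THF/propylene glycol (10:90). Liver was collected 3 or 24 h after dosing and STS activity assayed. Results are expressed against activity in untreated animals, mean ± SE, n = 3.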

In assay [8] the test system is Rattus norvegicus. Briefly: Inhibition of steroid sulfatase in Wistar rat liver at 10 mg/kg, po. It is filed as functional. In outline:
as §2

As for `N#Cc1ccc(N(Cc2ccc(OS(N)(=O)=O)cc2)n2cnnc2)cc1`, on Aromatase [1], the inhibition at 1 µM was 63.4%.

On to `N#Cc1ccc(N(Cc2c(F)c(F)c(O)c(F)c2F)n2cnnc2)cc1`, for which the IC50 against Aromatase [2] was 159 nM. In other words, the sub-micromolar range.

For the compound `N#Cc1ccc(N(Cc2ccc(OS(N)(=O)=O)c(C#N)c2)n2cnnc2)cc1`, the IC50 against Steryl-sulfatase was more than 10000 nM; against Aromatase [2], 27 nM.

For the compound `N#Cc1ccc(N(Cc2ccc(F)c(OS(N)(=O)=O)c2)n2cnnc2)cc1`, the inhibition in vivo at 10 mg/kg in the assay on Rattus norvegicus [3] turned out to be 82%; in the assay on Rattus norvegicus [4] it was 98%; with Rattus norvegicus [5], 20%; in the assay with Rattus norvegicus [6], 33%; with Rattus norvegicus [7] it was 100%.

Take `N#Cc1ccc(N(Cc2ccc(C(F)(F)F)c(O)c2)n2cnnc2)cc1`: the midpoint of inhibition on Aromatase [2], the IC50, lay at 0.4 nM.

For the compound `N#Cc1ccc(N(Cc2ccc(Cl)c(O)c2)n2cnnc2)cc1`, on Aromatase [2], the half-maximal inhibitory concentration (IC50) turned out to be 0.18 nM.

`N#Cc1ccc(N(Cc2ccc(O)c(C#N)c2)n2cnnc2)cc1` showed an IC50 against Aromatase [2] of 24 nM. This IC50 is about 130-fold higher than that of the compound before.

As to `COc1cc(CN(c2ccc(C#N)cc2)n2cnnc2)cc(Cl)c1OS(N)(=O)=O`, the IC50 on Steryl-sulfatase is 536 nM; against Aromatase [2], 2.9 nM.

`N#Cc1ccc(N(Cc2ccc(Br)c(O)c2)n2cnnc2)cc1` had an IC50 at Aromatase [2] of 0.5 nM.

Regarding `N#Cc1ccc(N(Cc2cc(Cl)c(O)c(Cl)c2)n2cnnc2)cc1`, at Aromatase [2], the IC50 came out at 7.6 nM.

Consider `N#Cc1ccc(N(Cc2ccc(O)c(C(F)(F)F)c2)n2cnnc2)cc1`, for which, at Aromatase [2], the IC50 turned out to be 0.88 nM.

Regarding `N#Cc1ccc(N(Cc2cccc(O)c2)n2cnnc2)cc1`, it took 2.8 nM to reach half-maximal inhibition at Aromatase [2] (IC50). Against the preceding compound, the IC50 is about 3.2-fold higher.

For the compound `N#Cc1ccc(N(Cc2ccc(OS(N)(=O)=O)c(Br)c2)n2cnnc2)cc1`, the inhibition in vivo at 10 mg/kg with Rattus norvegicus [3] came to 100%; in the assay on Rattus norvegicus [4], 98%; with Rattus norvegicus [8], 100%; in the assay with Rattus norvegicus [5], 85%; in the assay on Rattus norvegicus [6] it was 72%; in the assay with Rattus norvegicus [7], 100%.

Take `NS(=O)(=O)Oc1ccc2c3c(c(=O)oc2c1)CCCCC3` [IROSUSTAT]: the inhibition in vivo at 10 mg/kg is 100% with Rattus norvegicus [4] and 97% with Rattus norvegicus [6].

`N#Cc1ccc(C(c2ccc(C#N)cc2)n2cncn2)cc1` [LETROZOLE]: the inhibition in vivo at 10 mg/kg in the assay with Rattus norvegicus [3] was found to be 100%; in the assay on Rattus norvegicus [4] it was 3%; in the assay on Rattus norvegicus [5], 100%; in the assay with Rattus norvegicus [6], 6%.

In the case of `N#Cc1ccc(N(Cc2ccc(O)c(I)c2)n2cnnc2)cc1`, the IC50 against Aromatase [2] was determined as 0.33 nM.

`COc1cc(CN(c2ccc(C#N)cc2)n2cnnc2)cc(Cl)c1O` displayed an IC50 at Aromatase [2] of 0.51 nM.

Compound `N#Cc1ccc(N(Cc2ccc(F)c(O)c2)n2cnnc2)cc1` came in with a half-maximal inhibitory concentration (IC50) against Aromatase [2] of 0.6 nM.

The compound `COc1ccc(CN(c2ccc(C#N)cc2)n2cnnc2)cc1O` showed an IC50 at Aromatase [2] of 1.2 nM.

With `N#Cc1ccc(N(Cc2ccc(OS(N)(=O)=O)c(I)c2)n2cnnc2)cc1`, the IC50 at Steryl-sulfatase was determined as 190 nM; at Aromatase [2], 1.5 nM.

`COc1cc(CN(c2ccc(C#N)cc2)n2cnnc2)ccc1OS(N)(=O)=O`: the IC50 against Steryl-sulfatase is 380 nM; against Aromatase [2], 42 nM.

On Steryl-sulfatase, `COc1ccc(CN(c2ccc(C#N)cc2)n2cnnc2)cc1OS(N)(=O)=O` came in with an IC50 of more than 10000 nM.

Regarding `COc1cc(CN(c2ccc(C#N)cc2)n2cnnc2)ccc1O`, at Aromatase [2], it took 2.8 nM to reach half-maximal inhibition (IC50).

Regarding `N#Cc1ccc(N(Cc2ccc(Br)c(OS(N)(=O)=O)c2)n2cnnc2)cc1`, the IC50 against Steryl-sulfatase is more than 10000 nM.
